Results: PMC9186316 (Toxicological Sciences, 2019)
Where two headings read alike, the source gives them in different places.

What was measured:
[1] = Rapid equilibrium dialysis, fraction unbound in rat serum; assay type: in vitro ADME; conditions: for recovery: rat serum; for fraction unbound: serum
[2] = assay type: in vitro ADME; conditions: bovine; for recovery: in vitro MCF-7 proliferation assay medium containing 5% FBS; for fraction unbound: in vitro proliferation assay medium with 5% FBS
[3] = tested on: uterus weight response; parameters: species or system rat; conditions: predicted and in vivo BMDL50 to BMDU50, rats
Summary of the method: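 Generic rat PBK models used for reverse dosimetry of MCF-7 proliferation and YES concentration-response data. In vitro concentrations corrected for unbound fraction (RED in assay medium and rat serum; 10% FBS medium taken as half the 5% FBS fub), then converted to blood concentrations and dose levels. Literature uterotrophic data: absolute uterus weight increase, not body-weight normalised. BMR 50% over control; BMD50 with 95% BMDL50–BMDU50.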

[4] = Hepatic clearance by substrate depletion in rat liver S9; assay type: in vitro ADME; conditions: Sprague-Dawley, liver S9, pH 7.4
Summary of the method: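 Rat liver S9 (pooled, male or female Sprague-Dawley, 0.5 mg/ml) was incubated with 3 µM substrate (added from a 100-fold DMSO stock). Sampling ran 0–90 min against cofactor-free controls, with UPLC quantification. CLint came from the linear part of ln(Ccompound/Ccontrol) versus time. Triplicates, 3 independent studies.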

[5] = Generic PBK model evaluation: predicted versus reported Cmax in rat blood; conditions: oral administration, rats
Summary of the method: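 The generic PBK model predicted parent-compound blood concentration–time curves after single oral dosing in rats, using partition coefficients calculated from log Pow and hepatic clearance from rat liver S9. Doses matched those of the published in vivo kinetic studies. Predicted Cmax was compared with literature blood data, and the difference was expressed as a fold value.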

| Structure (SMILES) | recovery [1] [%] | fraction unbound [1] | recovery [2] [%] | fraction unbound [2] | Potency comparison from BMD50 values (Figure 8) [3] | microsomal CLint at 3 µM ([4]; female) [µL/min/mg] | microsomal CLint at 3 µM ([4]; male) [µL/min/mg] | Difference in Cmax between the model predictions and the in vivo kinetic data [5] [fold] |
| --- | --- | --- | --- | --- | --- | --- | --- | --- |
| CC/C(=C(/CC)c1ccc(O)cc1)c1ccc(O)cc1 [DES, Diethylstilbestrol] | 77 | 0.48 ± 0.08 | 79 | 0.74 ± 0.02 | most potent |  |  |  |
| O=c1c(-c2ccc(O)cc2)coc2cc(O)cc(O)c12 [GEN, genistein] | 83 | 0.07 ± 0.02 | 88 | 0.8 ± 0.04 |  |  |  |  |
| C[C@]12CC[C@@H]3c4ccc(O)cc4CC[C@H]3[C@@H]1CC[C@@H]2O [E2, 17β-estradiol] |  |  |  |  | most potent |  |  |  |
| C#C[C@]1(O)CC[C@H]2[C@@H]3CCc4cc(O)ccc4[C@H]3CC[C@@]21C [EE2, 17α-ethinylestradiol] | 80 | 0.46 ± 0.03 | 86 | 0.72 ± 0.18 | most potent |  |  |  |
| COc1ccc(C(c2ccc(OC)cc2)C(Cl)(Cl)Cl)cc1 [MXC, methoxychlor] | 76 | 0.27 ± 0.04 | 77 | 0.73 ± 0.29 |  | 313 ± 5 | 448 ± 8 |  |
| O=c1oc2cc(O)ccc2c2oc3cc(O)ccc3c12 [COU, coumestrol] | 82 | 0.35 ± 0.07 | 79 | 0.69 ± 0.034 |  |  |  | 2.2 |
| CC(C)(c1ccc(O)cc1)c1ccc(O)cc1 [BPA, bisphenol A] |  |  |  |  | least potent |  |  |  |
